Test results published in ChEMBL document CHEMBL1154457, “Synthesis, anti-tubercular activity and 3D-QSAR study of coumarin-4-acetic acid benzylidene hydrazides” (2008).

The compounds below were run on Mycobacterium tuberculosis (assay: Antitubercular activity against Mycobacterium tuberculosis H37Rv at 12.5 ug/mL after 5 to 8 days).
Assay type: functional
Outline: (§1)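 Inoculum diluted to reach growth index 999 in 5 days. Compound added from DMSO stock to 4 ml radiometric 7H12 (BACTEC-12B) broth; DMSO-only controls. Incubated at 37 °C, GI read daily until control reached 999. %inhibition = (1 − GI test/GI control) × 100.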

**Q.** Which inhibition at 12.5 µg/mL does the source give for `Cc1ccc(C)c2c(CC(=O)N/N=C/c3ccccc3[N+](=O)[O-])cc(=O)oc12` here?
**A.** 65%

**Q.** With `Cc1cc2oc(=O)cc(CC(=O)N/N=C/c3ccc(Cl)cc3)c2cc1C` as the compound, how does the inhibition at 12.5 µg/mL read?
**A.** 32%

**Q.** With `Cc1cc2oc(=O)cc(CC(=O)N/N=C/c3cccc([N+](=O)[O-])c3)c2cc1C` as the compound, how does the inhibition at 12.5 µg/mL read?
**A.** 31%

**Q.** How did the inhibition at 12.5 µg/mL turn out when `Cc1cc2oc(=O)cc(CC(=O)N/N=C/c3ccccc3Cl)c2cc1C` was run?
**A.** 17%

**Q.** How did the inhibition at 12.5 µg/mL turn out when `Cc1ccc(C)c2c(CC(=O)N/N=C/c3ccc(N(C)C)cc3)cc(=O)oc12` was run?
**A.** 7%

**Q.** How did the inhibition at 12.5 µg/mL turn out when `Cc1ccc(C)c2c(CC(=O)N/N=C/c3ccccc3)cc(=O)oc12` was run?
**A.** 70%

**Q.** How did the inhibition at 12.5 µg/mL turn out when `Cc1ccc(C)c2c(CC(=O)N/N=C/c3cccc([N+](=O)[O-])c3)cc(=O)oc12` was run?
**A.** 39%

**Q.** `COc1ccccc1/C=N/NC(=O)Cc1cc(=O)oc2c(C)ccc(C)c12` was tested. Which inhibition at 12.5 µg/mL did it give?
**A.** 54%

**Q.** For `Cc1ccc(C)c2c(CC(=O)N/N=C/c3ccc(Cl)cc3)cc(=O)oc12`, which inhibition at 12.5 µg/mL is on record?
**A.** 62%

**Q.** Which inhibition at 12.5 µg/mL does the source give for `Cc1ccc(C)c2c(CC(=O)N/N=C/c3ccccc3Cl)cc(=O)oc12` here?
**A.** 48%

**Q.** Which inhibition at 12.5 µg/mL does the source give for `COc1cc(/C=N/NC(=O)Cc2cc(=O)oc3c(C)ccc(C)c23)cc(OC)c1OC` here?
**A.** 52%

**Q.** `Cc1cc2oc(=O)cc(CC(=O)N/N=C/c3ccccc3[N+](=O)[O-])c2cc1C` was tested. Which inhibition at 12.5 µg/mL did it give?
**A.** 11%

**Q.** Which inhibition at 12.5 µg/mL does the source give for `CSc1ccc(/C=N/NC(=O)Cc2cc(=O)oc3cc(C)c(C)cc23)cc1` here?
**A.** 6%

These compounds were tested on Mycobacterium tuberculosis (assay: Antitubercular activity against Mycobacterium tuberculosis H37Rv at 6.25 ug/mL after 5 to 8 days).
Assay type: functional
Outline: as §1

**Q.** `Cc1ccc2oc(=O)cc(CC(=O)N/N=C/c3cccc([N+](=O)[O-])c3)c2c1` was tested. Which inhibition at 6.25 µg/mL did it give?
**A.** 19%

**Q.** With `Cc1ccc2oc(=O)cc(CC(=O)N/N=C/c3cccc(Cl)c3)c2c1` as the compound, how does the inhibition at 6.25 µg/mL read?
**A.** 21%

**Q.** Which inhibition at 6.25 µg/mL does the source give for `Cc1ccc2oc(=O)cc(CC(=O)N/N=C/c3ccccc3)c2c1` here?
**A.** 34%

**Q.** With `COc1ccc(/C=N/NC(=O)Cc2cc(=O)oc3ccc(C)cc23)cc1` as the compound, how does the inhibition at 6.25 µg/mL read?
**A.** 33%

**Q.** How did the inhibition at 6.25 µg/mL turn out when `Cc1ccc2oc(=O)cc(CC(=O)N/N=C/c3ccccc3O)c2c1` was run?
**A.** 55%

**Q.** For `COc1ccc(/C=N/NC(=O)Cc2cc(=O)oc3ccc(C)cc23)cc1OC`, which inhibition at 6.25 µg/mL is on record?
**A.** 29%

**Q.** `Cc1ccc2oc(=O)cc(CC(=O)N/N=C/c3ccc(F)cc3)c2c1` was tested. Which inhibition at 6.25 µg/mL did it give?
**A.** 26%

**Q.** With `Cc1ccc2oc(=O)cc(CC(=O)N/N=C/c3ccc(Cl)cc3)c2c1` as the compound, how does the inhibition at 6.25 µg/mL read?
**A.** 19%

**Q.** Which inhibition at 6.25 µg/mL does the source give for `Cc1ccc2oc(=O)cc(CC(=O)N/N=C/c3ccccc3Cl)c2c1` here?
**A.** 34%

**Q.** With `COc1cc(/C=N/NC(=O)Cc2cc(=O)oc3ccc(C)cc23)cc(OC)c1OC` as the compound, how does the inhibition at 6.25 µg/mL read?
**A.** 34%

**Q.** `O=C(Cc1cc(=O)oc2cc(O)ccc12)N/N=C/c1cccc([N+](=O)[O-])c1` was tested. Which inhibition at 6.25 µg/mL did it give?
**A.** 93%

**Q.** Which inhibition at 6.25 µg/mL does the source give for `COc1cccc(/C=N/NC(=O)Cc2cc(=O)oc3ccc(C)cc23)c1` here?
**A.** 19%
